ChEMBL document CHEMBL4350958, “Rational Design of Short Peptide Variants by Using Kunitzin-RE, an Amphibian-Derived Bioactivity Peptide, for Acquired Potent Broad-Spectrum Antimicrobial and Improved Therapeutic Potential of Commensalism Coinfection of Pathogens” (J Med Chem, 2019)
Calls of active or inactive are those of the source. The rule behind the calls is not given here. Where a SMILES comes first, the peptide text is derived from it.

How the values were obtained:
[1] = tested on: Escherichia coli; assay: Induction of cytoplasmic membrane depolarization in Escherichia coli ATCC 25922 at MIC up to 3000 secs by DiSC3-5 dye-based fluorescence spectrophotometric method; assay type: organism-based
Procedure, shortened: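 Mid-log E. coli ATCC 25922 (OD600 0.05) equilibrated with 0.4 μM DiSC3-5 and 100 mM K+ in 5 mM HEPES pH 7.4 with 20 mM glucose until fluorescence was stably quenched. Peptide then added in a 1-cm cuvette, and fluorescence (ex 622/em 670 nm) followed from 0 to 3000 s. Triplicate independent runs.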

[2] = tested on: RAW264.7; assay: Cytotoxicity against mouse RAW264.7 cells assessed as cell viability at 2 to 64 uM measured after 18 to 24 hrs by MTT assay relative to control; assay type: cell-based; conditions: raw264.7, 64 µM
Procedure, shortened: (§1)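 MTT assay: RAW264.7 cells seeded at 1.0–2.0×10^4 per well and exposed to peptide (2–64 µM) for 18–24 h at 37 °C in 5% CO2. MTT (0.5 mg/mL) added for 4 h, formazan dissolved in DMSO, read at 570 nm. At least three independent experiments with triplicate wells.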

[3] = tested on: Candida albicans; assay: (§2) Antifungal activity against Candida albicans cgmcc2.2086 infected in C57BL/6 mouse model of keratitis assessed as appearance of transparent corneas at 1 to 5 mg/ml administered as topical eye drop every 5 mins for first 4 hrs and every 30 mins for next 7 hrs measured post-last dose; assay type: functional, organism-based
[4] = tested on: Staphylococcus aureus; assay: Induction of morphological changes in Staphylococcus aureus ATCC 29213 assessed as cell content leakage at MBD measured after 1 hr by atomic force microscopic analysis; assay type: functional, organism-based
[5] = tested on: Pseudomonas aeruginosa; assay: Antibacterial activity against Pseudomonas aeruginosa ATCC 27853 at sub-MBC measured after 30 serial passages; assay type: functional, organism-based
Procedure, shortened: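 P. aeruginosa ATCC 27853 passaged every 24 h by 100-fold dilution in MHB containing sub-MBC drug, for 30 passages. MBC was tested on the cells from each passage. Control cells were passaged in drug-free MHB. Run independently in triplicate with three biological replicates.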

[6] = tested on: Escherichia coli; assay: Induction of morphological changes in Escherichia coli ATCC 25922 at MBD measured after 1 hr by atomic force microscopic analysis; assay type: functional, organism-based
[7] = tested on: Candida albicans; assay: as §2, with “reduction in fungal hyphae extention into corneal stroma” for “appearance of transparent corneas”, “dose by periodic acid schiff staining-based histological analysis” for “dose”; assay type: functional, organism-based
[8] = tested on: Staphylococcus aureus; assay: Induction of morphological changes in Staphylococcus aureus ATCC 29213 at MBD measured after 1 hr by atomic force microscopic analysis; assay type: functional, organism-based
[9] = tested on: Escherichia coli; assay: Induction of outer membrane permeabilization in Escherichia coli ATCC 25922 at sub-MIC by NPN-dye based assay relative to control
Procedure, shortened: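 Mid-log E. coli ATCC 25922 (OD600 0.2) preloaded 30 min with 10 μM NPN in 5 mM HEPES, pH 7.4, 5 mM glucose; cells mixed with equal volume of peptide solutions (1 to 64 μM). Fluorescence (ex 350, em 420 nm) read until plateau, background-subtracted, expressed as % NPN uptake relative to 10 μg/mL polymyxin B (100%). Three independent experiments, triplicate each.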

[10] = tested on: Candida albicans; assay: Antifungal activity against Candida albicans cgmcc2.2086 assessed as ratio of MIC95 in presence of CaCl2 to in absence of CaCl2; assay type: functional
Procedure, shortened: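 C. albicans cgmcc 2.2086, (0.5–1) × 10^3 CFU/mL final in MOPS-buffered RPMI 1640, with or without 2 mM CaCl2 (final). Peptide serially diluted in 0.2% BSA and mixed 1:1, 48 h at 28 °C. MIC is the lowest concentration inhibiting 95% of growth by A492. Three independent assays, each with three technical replicates.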

[11] = tested on: Staphylococcus aureus; assay: Disruption of plasma membrane integrity in Staphylococcus aureus ATCC 29213 at MBC measured after 30 mins using FITC-labeled compound by propidium iodide staining-based microscopic analysis; assay type: organism-based
Procedure, shortened: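 E. coli ATCC 25922 or S. aureus ATCC 29213 (OD600 0.2) incubated with FITC-labeled peptide at 1×MBC, 37 °C, 30 min. Cells washed, resuspended with PI (10 μg/mL) in PBS, smeared and imaged by superresolution microscopy using 488 and 535 nm filters for FITC and PI. Peptide-free cells served as controls. Three independent scans.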

[12] = tested on: Staphylococcus aureus; assay: Induction of morphological changes in Staphylococcus aureus ATCC 29213 assessed as appearance of intracellular empty areas at MBD measured after 1 hr by transmission electron microscopic analysis; assay type: functional, organism-based
[13] = tested on: Staphylococcus aureus; assay: Induction of morphological changes in Staphylococcus aureus ATCC 29213 assessed as […] at MBD measured after 1 hr by transmission electron microscopic analysis; assay type: functional, organism-based
[14] = tested on: Lipid bilayer; assay: Induction of membrane disruption in PC/CL large unilamellar vesicles assessed as calcein-entrapped liposome leakage at 1 to 64 uM after 15 mins by spectrofluorophotometric assay relative to control; conditions: artificial membrane, 0.25 h
[15] = tested on: Candida albicans; assay: Antifungal activity against Candida albicans cgmcc2.2086 infected in C57BL/6 mouse model of keratitis assessed as appearance of transparent irises at 1 to 5 mg/ml administered as topical eye drop every 5 mins for first 4 hrs and every 30 mins for next 7 hrs measured post-last dose; assay type: functional, organism-based
[16] = tested on: Candida albicans; assay: as §2, with “reduction in fungal hyphae infiltration into corneal stroma” for “appearance of transparent corneas”, “dose by periodic acid schiff staining-based histological analysis” for “dose”; assay type: functional, organism-based
[17] = tested on: Pseudomonas aeruginosa; assay: Bactericidal activity against gentamicin-resistant Pseudomonas aeruginosa ATCC 27853 incubated for 24 hrs followed by replating on agar plate and measured after overnight incubation; assay type: functional, organism-based
[18] = tested on: Lipopolysaccharide (LPS); assay: Displacement of BODIPY-TR-cadaverine from Escherichia coli O111:B4 LPS at 64 uM after 1 hr by spectrofluorophotometric method relative to control
Procedure, shortened: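 E. coli O111:B4 LPS (50 μg/mL) preloaded 4 h with BODIPY-TR-cadaverine (5 μg/mL) in 50 mM Tris, pH 7.4. Mixed 1:1 with peptide (1–64 µM series), 1 h at 37 °C, then fluorescence read. Expressed as %ΔF: 0% is probe with LPS and no peptide, 100% is probe with LPS plus 10 μg/mL polymyxin B. Three technical replicates.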

[19] = tested on: Escherichia coli; assay: Induction of morphological changes in Escherichia coli ATCC 25922 assessed as appearance of intracellular empty area at MBD measured after 1 hr by transmission electron microscopic analysis; assay type: functional, organism-based
[20] = tested on: Escherichia coli; assay: Induction of morphological changes in Escherichia coli ATCC 25922 assessed as hole formation at MBD measured after 1 hr by scanning electron microscopic analysis; assay type: functional, organism-based
[21] = tested on: Escherichia coli; assay: Induction of morphological changes in Escherichia coli ATCC 25922 assessed as pore formation at MBD measured after 1 hr by transmission electron microscopic analysis; assay type: functional, organism-based
[22] = tested on: RAW264.7; assay: Cytotoxicity against mouse RAW264.7 cells assessed as reduction in cell viability at 2 to 64 uM measured after 18 to 24 hrs by MTT assay relative to control; assay type: cell-based; conditions: raw264.7, 64 µM; procedure, shortened: as §1

With `CC[C@H](C)[C@H](NC(=O)[C@H](CCCCN)NC(=O)[C@H](C)NC(=O)[C@H](C)N)C(=O)N[C@H](C(=O)N[C@@H](CC(C)C)C(=O)N[C@@H](CC(N)=O)C(=O)N1CCC[C@H]1C(=O)N[C@@H](CCCCN)C(=O)N[C@@H](Cc1ccccc1)C(=O)N[C@@H](CCCNC(=N)N)C(=O)N[C@@H](CS)C(=O)N[C@@H](CCCCN)C(=O)N[C@@H](C)C(=O)N[C@@H](C)C(=O)N[C@@H](Cc1ccccc1)C(=O)N[C@@H](CS)C(N)=O)[C@@H](C)CC` (H-AAKIILNPKFRCKAAFC-NH2) the Activity [1] was “Active”.
For `CC[C@H](C)[C@H](NC(=O)CN)C(=O)NCC(=O)N[C@@H](C)C(=O)N[C@H](C(=O)N[C@@H](CC(C)C)C(=O)N[C@@H](CCCCN)C(=O)N[C@H](C(=O)N[C@@H](CC(C)C)C(=O)N[C@H](C(=O)N[C@H](C(=O)NCC(=O)N[C@@H](CC(C)C)C(=O)N1CCC[C@H]1C(=O)N[C@@H](C)C(=O)N[C@@H](CC(C)C)C(=O)N[C@H](C(=O)N[C@@H](CO)C(=O)N[C@@H](Cc1c[nH]c2ccccc12)C(=O)N[C@H](C(=O)N[C@@H](CCCCN)C(=O)N[C@@H](CCCNC(=N)N)C(=O)N[C@@H](CCCCN)C(=O)N[C@@H](CCCNC(=N)N)C(=O)N[C@@H](CCC(N)=O)C(=O)N[C@@H](CCC(N)=O)C(N)=O)[C@@H](C)CC)[C@@H](C)CC)[C@@H](C)O)[C@@H](C)O)C(C)C)C(C)C` [MELITTIN], the Activity [2] was “Toxic”.
In the case of H-AARIILRWRFR-NH2, the Activity [3] is reported as “Active”, the Activity [4] is reported as “Active” and the Activity [5] is reported as “Active”. For the same compound, the Activity [6] was “Active”, the Activity [7] was “Active” and the Activity [8] was “Active”. The Activity [9] was 15%, the Ratio [10] was 4 and the Activity [11] was “Active”. The Activity [12] was “Active”, the Activity [13] was “Active” and the Activity [14] was < 5%. For the same compound, the Activity [15] was “Active”, the Activity [16] was “Active” and the Activity [17] was “Active”. For the same compound, the Activity [18] was 180%, the Activity [19] was “Active” and the Activity [20] was “Active”. For the same compound, the Activity [21] was “Active”.
In the case of H-AARRILRWIFR-NH2, the Activity [22] is reported as > 89.76%.
